According to ChEMBL document CHEMBL1126292, “Selective beta 3-adrenergic agonists of brown adipose tissue and thermogenesis. 2. [4-[2-[(2-Hydroxy-3-phenoxypropyl)amino]ethoxy]phenoxy]acetamides” (J Med Chem, 1992):
In brackets after ≈: the same amount, converted by molar mass.

Key:
[1] = system: Rattus norvegicus; assay: Ratio of the dose (D500, peroral administration) elevating the rat heart rate to 500 bpm and GDP ED50.; type: functional
[2] = biological target: Beta-3 adrenergic receptor (Rattus norvegicus) (UniProt P26255); assay: Stimulation of GDP binding against beta-3 adrenergic receptor in brown adipose tissue (BAT) mitochondria of rats after peroral administration (Dose necessary to produce 50% of the isoprenaline effect).
Sequence of Beta-3 adrenergic receptor (Rattus norvegicus) (P26255 whole entry): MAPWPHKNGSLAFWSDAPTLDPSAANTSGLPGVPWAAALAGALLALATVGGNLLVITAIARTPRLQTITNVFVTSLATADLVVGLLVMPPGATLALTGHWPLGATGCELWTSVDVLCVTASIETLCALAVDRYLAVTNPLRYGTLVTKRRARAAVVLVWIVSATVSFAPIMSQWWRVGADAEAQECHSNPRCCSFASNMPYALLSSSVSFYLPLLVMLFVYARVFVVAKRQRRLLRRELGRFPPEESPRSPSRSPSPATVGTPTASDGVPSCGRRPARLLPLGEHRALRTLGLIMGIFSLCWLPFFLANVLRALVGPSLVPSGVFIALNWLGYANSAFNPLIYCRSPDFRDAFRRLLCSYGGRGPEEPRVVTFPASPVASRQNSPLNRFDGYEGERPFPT

[3] = Partition coefficient (logP); type: physicochemical; conditions: octanol/water
Method in brief: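 log P is the octanol–water partition coefficient.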

[4] = Aqueous solubility at a pH 7; type: physicochemical; conditions: read-out: S
Method in brief: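 Aqueous solubility was measured on the hydrochloride salts in aqueous buffer of 0.15 M sodium chloride and 0.01 M sodium dihydrogen phosphate at pH 7. Values are given in mg mL⁻¹.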

[5] = biological target: Beta-3 adrenergic receptor (Rattus norvegicus) (UniProt P26255); assay: Dose of the compound (peroral administration) to […] GDP binding against Beta-3 adrenergic receptor in brown adipose tissue(BAT mitochondria) of rats. [Dose necessary to produce 50% of the isoprenaline effect]

Row | SMILES | Selectivity index [1] | GDP ED50 [2] [mg/kg] | logP [3] | solubility [4] [µg/mL] | GDP ED50 [5] [mg/kg]
1 | CNC(=O)COc1ccc(OCCNC[C@H](O)COc2ccccc2)cc1 | >100 | 0.57 | – | – | –
2 | CCCCNC(=O)COc1ccc(OCCNCC(O)COc2ccccc2)cc1 (centres undefined) | >100 | 1.5 | – | – | –
3 | CC(NC(=O)COc1ccc(OCCNCC(O)COc2ccccc2)cc1)c1ccccc1 (centres undefined) | >10 | 0.96 | – | – | –
4 | CN(Cc1ccccc1)C(=O)COc1ccc(OCCNCC(O)COc2ccccc2)cc1 (centres undefined) | – | 8.6 | – | – | –
5 | CCN(CC)C(=O)COc1ccc(OCCNCC(O)COc2ccccc2)cc1 (centres undefined) | 33 | 1.16 | – | – | –
6 | O=C(COc1ccc(OCCNCC(O)COc2ccccc2)cc1)NCc1ccco1 (centres undefined) | – | 1.53 | – | – | –
7 | NC(=O)CNC(=O)COc1ccc(OCCNCC(O)COc2ccccc2)cc1 (centres undefined) | >50 | 1.18 | – | – | –
8 | O=C(COc1ccc(OCCNCC(O)COc2ccccc2)cc1)N1CCCC1 (centres undefined) | >50 | 1.8 | – | – | –
9 | O=C(COc1ccc(OCCNCC(O)COc2ccccc2)cc1)NCc1cccs1 (centres undefined) | – | 0.69 | – | – | –
10 | O=C(COc1ccc(OCCNCC(O)COc2ccccc2)cc1)NCc1ccccc1 (centres undefined) | >100 | 0.25 | 3.2 | 40 (≈ 88.8 µM) | –
11 | COCC(C)NC(=O)COc1ccc(OCCNCC(O)COc2ccccc2)cc1 (centres undefined) | – | 3.88 | – | – | –
12 | CN(C)C(=O)COc1ccc(OCCNCC(O)COc2ccccc2)cc1 (centres undefined) | >50 | 1.4 | – | – | –
13 | O=C(COc1ccc(OCCNCC(O)COc2ccccc2)cc1)N1CCCO1 (centres undefined) | – | 0.49 | – | – | –
14 | COCCNC(=O)COc1ccc(OCCNC[C@@H](O)COc2ccccc2)cc1 | – | 69.9 | – | – | –
15 | CCC(C)NC(=O)COc1ccc(OCCNCC(O)COc2ccccc2)cc1 (centres undefined) | – | 1.7 | – | – | –
16 | O=C(COc1ccc(OCCNCC(O)COc2ccccc2)cc1)NCc1ccc(Cl)cc1Cl (centres undefined) | – | 2.77 | – | – | –
17 | NC(=O)COc1ccc(OCCNCC(O)COc2ccccc2F)cc1 (centres undefined) | >10 | 2.24 | – | – | –
18 | CCNC(=O)COc1ccc(OCCNCC(O)COc2ccccc2)cc1 (centres undefined) | >100 | 0.5 | – | – | –
19 | O=C(COc1ccc(OCCNCC(O)COc2ccccc2)cc1)NCCCO (centres undefined) | >100 | 0.47 | 0.5 | 36000 (≈ 86000 µM) | –
20 | O=C(COc1ccc(OCCNCC(O)COc2ccccc2)cc1)N1CCc2ccccc2C1 (centres undefined) | >100 | 0.44 | – | – | –
21 | CNC(=O)COc1ccc(OCCNCC(O)COc2ccccc2F)cc1 (centres undefined) | >50 | 1.1 | – | – | –
22 | O=C(COc1ccc(OCCNCC(O)COc2ccccc2)cc1)NCCO (centres undefined) | >100 | 0.67 | – | – | –
23 | CNC(=O)COc1cccc(OCCNCC(O)COc2ccccc2)c1 (centres undefined) | 74 | 0.31 | – | – | –
24 | COCCCNC(=O)COc1ccc(OCCNCC(O)COc2ccccc2)cc1 (centres undefined) | >100 | 0.83 | – | – | –
25 | CCCNC(=O)COc1ccc(OCCNCC(O)COc2ccccc2)cc1 (centres undefined) | >100 | – | 2.4 | 600 (≈ 1490 µM) | 0.2

Row | SMILES | Selectivity index [1] | GDP ED50 [2] [mg/kg] | logP [3] | solubility [4] [µg/mL] | GDP ED50 [5] [mg/kg]
26 | C=CCNC(=O)COc1ccc(OCCNCC(O)COc2ccccc2)cc1 (centres undefined) | >100 | 0.64 | – | – | –
27 | O=C(COc1ccc(OCCNCC(O)COc2ccccc2)cc1)NC1CC1 (centres undefined) | >50 | 0.79 | – | – | –
28 | O=C(COc1ccc(OCCNCC(O)COc2ccccc2)cc1)N1Cc2ccccc2C1 (centres undefined) | – | 1.3 | – | – | –
29 | CC(C)NC(=O)COc1ccc(OCCNCC(O)COc2ccccc2)cc1 (centres undefined) | >100 | 0.4 | 2.4 | 900 (≈ 2240 µM) | –
30 | O=C(COc1ccc(OCCNCC(O)COc2ccccc2)cc1)NOCc1ccccc1 (centres undefined) | – | 0.48 | – | – | –
31 | CNC(=O)COc1ccc(OCCNCC(O)COc2ccccc2)cc1 (centres undefined) | >50 | 1.2 | – | – | –
32 | O=C(COc1ccc(OCCNCC(O)COc2ccccc2)cc1)NCCOc1ccccc1 (centres undefined) | >100 | 0.72 | – | – | –
33 | O=C(COc1ccc(OCCNCC(O)COc2ccccc2)cc1)N1CCOCC1 (centres undefined) | >100 | 0.54 | – | – | –
34 | NC(=O)COc1ccc(OCCNCC(O)COc2ccccc2)cc1 (centres undefined) | >100 | 0.3 | 1.1 | 400 (≈ 1110 µM) | –
35 | C=CCNC(=O)COc1ccc(OCC(C)NCC(O)COc2ccccc2)cc1 (centres undefined) | >20 | 1.03 | – | – | –
36 | CC(CO)NC(=O)COc1ccc(OCCNCC(O)COc2ccccc2)cc1.O (centres undefined) | >50 | 0.85 | – | – | –
37 | CNC(=O)COc1ccc(OCC(C)NCC(O)COc2ccccc2)cc1 (centres undefined) | >10 | 0.25 | – | – | –
38 | O=C(COc1ccc(OCCNCC(O)COc2ccccc2)cc1)N1CCCCC1 (centres undefined) | >100 | 0.4 | 2.6 | 2000 (≈ 4670 µM) | –
39 | O=C(COc1ccc(OCCNCC(O)COc2ccccc2)cc1)Nc1ccccc1 (centres undefined) | – | 1.38 | – | – | –
40 | COCCNC(=O)COc1ccc(OCCNC[C@H](O)COc2ccccc2)cc1 | >100 | 0.34 | – | – | –
41 | O=C(COc1ccc(OCCNC[C@H](O)COc2ccccc2)cc1)NCCO | >50 | 0.77 | – | – | –
42 | O=C(COc1ccc(OCCNCC(O)COc2ccccc2F)cc1)N1CCCCC1 (centres undefined) | – | 7.9 | – | – | –
43 | O=C(COc1ccc(OCCNCC(O)COc2ccccc2)cc1)NCCc1ccccc1 (centres undefined) | >50 | 1.23 | – | – | –
44 | COCCNC(=O)COc1ccc(OCCNC[C@H](O)COc2ccc(O)cc2)cc1 | – | 4.16 | – | – | –
45 | CC(C)CNC(=O)COc1ccc(OCCNCC(O)COc2ccccc2)cc1 (centres undefined) | – | 3.2 | – | – | –
46 | O=C(COc1ccc(OCCNCC(O)COc2ccccc2)cc1)NCc1ccc(Cl)cc1 (centres undefined) | >50 | 0.92 | – | – | –
47 | COCCNC(=O)COc1ccc(OCCNCC(O)COc2ccccc2)cc1 (centres undefined) | >100 | 0.24 | 1.7 | 11000 (≈ 26300 µM) | –
48 | O=C(COc1ccc(OCCNCC(O)COc2ccccc2)cc1)NC1CCCC1 (centres undefined) | >10 | 3.1 | – | – | –
49 | O=C(COc1ccc(OCCNCC(O)COc2ccccc2)cc1)NO (centres undefined) | >100 | 0.5 | – | – | –
50 | NNC(=O)COc1ccc(OCCNCC(O)COc2ccccc2)cc1 (centres undefined) | – | 1.15 | – | – | –
